Assays:
[1] = Cytotoxicity against human HepG2(2.2.15) cells after 24 hrs by neutral red assay; assay type: cell-based
Procedure, shortened: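 2.2.15 cells, RPMI 1640 with 2% FBS, dosed daily for nine consecutive days. Viability was read by neutral red uptake, absorbance of internalized dye at 510, 24 h after the last treatment, three cultures per concentration.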

Hepatitis B virus [2] = experiment: Antiviral activity against HBV infected in transgenic mouse assessed as decrease in liver viral DNA level at 4 mg/kg, po administered daily for 14 days measured post last dose; assay type: functional; details: for ED50: Hepatitis B virus, Liver, 336 h; for ED90: dose 4 mg/kg
Procedure, shortened: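 Homozygous male and female HBV transgenic mice (founder 1.3.32; 22.2 ± 2.8 g) received drug in distilled water by oral gavage, 0.1 ml/10 g, at 7 µmol/kg (4 mg/kg) daily for 14 days. About 0.1 g liver was lysed at necropsy, and DNA was extracted with phenol-chloroform. HBV DNA was measured by qPCR normalized to GAPDH, using duplicate CTs against a dilution standard curve, in relative units/µg cell DNA.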

Hepatitis B virus [3] = experiment: Antiviral activity against HBV infected in human HepG2(2.2.15) cells assessed as decrease in extracellular viral DNA level after 24 hrs by blot hybridization assay; assay type: functional, organism-based; details: HepG2 2.2.15, 24 h
Procedure, shortened: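 Confluent 2.2.15 cells in RPMI 1640 with 2% FBS got nine consecutive daily doses, with medium replaced daily with drug-containing medium. Six wells per concentration over two replicate plates. Cells were pelleted from the medium, which was kept at 4°C and not frozen. Extracellular HBV DNA was quantified by blot hybridization 24 h after the last dose.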

[4] = Selectivity index, ratio of CC50 for human HepG2(2.2.15) cells to EC50 for HBV infected in human HepG2(2.2.15) cells
Procedure, shortened: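 Ratio from two 2.2.15 readouts after nine daily doses in RPMI/2% FBS. Extracellular HBV DNA was measured by quantitative blot hybridization and cytotoxicity by neutral red uptake (three cultures per concentration), both 24 h after the final dose.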

HepG2 [5] = experiment: Drug metabolism in human HepG2 cells assessed as HPMPAp uptake at 10 uM after 48 hrs; assay type: ADME, cell-based; details: hepg2, 48 h
HepG2 [6] = experiment: Drug metabolism in human HepG2 cells assessed as unidentified metabolite uptake at 10 uM after 24 hrs; assay type: ADME, cell-based; details: hepg2, 24 h
Procedure, shortened: (§1)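 Nearly confluent HepG2 flasks got 14C-labeled drug (final 10 µM, 50 mCi/mmol) for 24 h. Cells were washed with cold PBS, lysed in water by two freeze-thaw cycles and sonication, then extracted with cold TCA (8% final) and centrifuged at 4°C. Supernatant was counted and analyzed by SAX ion-exchange HPLC, with metabolites assigned by retention versus reference standards.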

HepG2 [7] = experiment: Drug metabolism in human HepG2 cells assessed as HPMPApp uptake at 10 uM after 48 hrs; assay type: ADME, cell-based; details: hepg2, 48 h
HepG2 [8] = experiment: Drug metabolism in human HepG2 cells assessed as unidentified metabolite uptake at 10 uM after 48 hrs; assay type: ADME, cell-based; details: hepg2, 48 h
HepG2 [9] = experiment: Drug metabolism in human HepG2 cells assessed as HPMPAp uptake at 10 uM after 24 hrs; assay type: ADME, cell-based; details: hepg2, 24 h; procedure, shortened: as §1
HepG2 [10] = experiment: Drug metabolism in human HepG2 cells assessed as HPMPA uptake at 10 uM after 24 hrs; assay type: ADME, cell-based; details: hepg2, 24 h; procedure, shortened: as §1
HepG2 [11] = experiment: Drug metabolism in human HepG2 cells assessed as HPMPA uptake at 10 uM after 48 hrs; assay type: ADME, cell-based; details: hepg2, 48 h
HepG2 [12] = experiment: Drug metabolism in human HepG2 cells assessed as HPMPApp uptake at 10 uM after 24 hrs; assay type: ADME, cell-based; details: hepg2, 24 h; procedure, shortened: as §1
Hepatitis B virus [13] = experiment: Antiviral activity against HBV harboring RNA polymerase M204I mutant gene infected in human HuH7 cells assessed as decrease in viral transient transfection after 5 days; details: Huh-7, 5 days
Hepatitis B virus [14] = experiment: Antiviral activity against HBV harboring RNA polymerase L180M mutant gene infected in human HuH7 cells assessed as decrease in viral transient transfection after 5 days; details: Huh-7, 5 days
Hepatitis B virus [15] = experiment: Antiviral activity against HBV harboring RNA polymerase N236T mutant gene infected in human HuH7 cells assessed as decrease in viral transient transfection […]; assay type: functional, organism-based; details: Huh-7
Procedure, shortened: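 Lamivudine- and adefovir-resistant HBV mutants introduced into Huh7 cells by transient transfection. Compounds were tested in a 5-day assay.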

Hepatitis B virus [16] = experiment: Antiviral activity against HBV harboring RNA polymerase M204V mutant gene infected in human HuH7 cells assessed as decrease in viral transient transfection after 5 days; details: Huh-7, 5 days
Hepatitis B virus [17] = experiment: Antiviral activity against HBV harboring RNA polymerase L180M/M204V mutant gene infected in human HuH7 cells assessed as decrease in viral transient transfection after 5 days; details: Huh-7, 5 days
Hepatitis B virus [18] = experiment: Antiviral activity against wild type HBV infected in human HuH7 cells assessed as decrease in viral transient transfection after 5 days; details: Huh-7, 5 days

Row | SMILES | EC50 (Hepatitis B virus [3]) [µM] | EC90 (Hepatitis B virus [3]) [µM] | CC50 at 24 h [1] [µM] | ED50 (Hepatitis B virus [2]) [µmol/kg] | ED90 (Hepatitis B virus [2]) [µmol/kg] | Selectivity Index [4] | EC50 (Hepatitis B virus [13]) [µM] | EC90 (Hepatitis B virus [13]) [µM] | EC50 (Hepatitis B virus [14]) [µM] | EC90 (Hepatitis B virus [14]) [µM] | EC50 (Hepatitis B virus [15]) [µM] | EC90 (Hepatitis B virus [15]) [µM] | EC50 (Hepatitis B virus [16]) [µM] | EC90 (Hepatitis B virus [16]) [µM] | EC50 (Hepatitis B virus [17]) [µM] | EC90 (Hepatitis B virus [17]) [µM] | EC90 (Hepatitis B virus [18]) [µM] | also measured
1 | CC(C)CCCCCCCCCCCCCCOCCCOP(=O)(O)CO[C@H](CO)Cn1cnc2c(N)ncnc21 | 0.059 | 0.181 | > 300 | 0.082 | 2.96 | >1657 |  |  |  |  |  |  |  |  |  |  |  | 
2 | CC(C)(C)C(=O)OCOP(=O)(COCCn1cnc2c(N)ncnc21)OCOC(=O)C(C)(C)C [ADEFOVIR DIPIVOXIL] |  |  |  | 0.2 | 3.6 |  | 2.4 | 8 | 2.6 | 7.3 | 14 | 52 | 1.5 | 7.2 | 2.5 | 7.6 | 7 | EC50 (Hepatitis B virus [18]): 2 µM
3 | Nc1ccn([C@@H]2CS[C@H](CO)O2)c(=O)n1 [LAMIVUDINE] |  |  |  |  |  |  | > 100 | > 100 | 16 | 41 | 0.3 | 1.5 | > 100 | > 100 | > 100 | > 100 | 3 | 

Further lines, with some results ahead:

Row | EC50 (Hepatitis B virus [3]) [µM] | EC90 (Hepatitis B virus [3]) [µM] | SMILES | CC50 at 24 h [1] [µM] | ED50 (Hepatitis B virus [2]) [µmol/kg] | ED90 (Hepatitis B virus [2]) [µmol/kg] | Selectivity Index [4] | EC50 (Hepatitis B virus [13]) [µM] | EC90 (Hepatitis B virus [13]) [µM] | EC50 (Hepatitis B virus [14]) [µM] | EC90 (Hepatitis B virus [14]) [µM] | EC50 (Hepatitis B virus [15]) [µM] | EC90 (Hepatitis B virus [15]) [µM] | EC50 (Hepatitis B virus [16]) [µM] | EC90 (Hepatitis B virus [16]) [µM] | EC50 (Hepatitis B virus [17]) [µM] | EC90 (Hepatitis B virus [17]) [µM] | EC90 (Hepatitis B virus [18]) [µM] | also measured
4 | 1.2 | 5.05 | Nc1ncnc2c1ncn2C[C@@H](CO)OCP(=O)(O)O | > 300 |  |  | >60 |  |  |  |  |  |  |  |  |  |  |  | Drug uptake (HepG2 [5]): 70 pmol; Drug uptake (HepG2 [6]): 33 pmol; Drug uptake (HepG2 [7]): 13 pmol; Drug uptake (HepG2 [8]): 62 pmol; Drug uptake (HepG2 [9]): 27 pmol; Drug uptake (HepG2 [10]): 26 pmol; Drug uptake (HepG2 [11]): 10 pmol; Drug uptake (HepG2 [12]): 34 pmol
5 | 0.076 | 0.211 | CCCCCCCCCCCCCCCCCCOCCOP(=O)(O)CO[C@H](CO)Cn1cnc2c(N)ncnc21 | > 300 | 0.35 | 6.91 | >1422 |  |  |  |  |  |  |  |  |  |  |  | 
